Data published in ChEMBL document CHEMBL1136724 (J Med Chem, 2003).

Key:
Rattus norvegicus [1] = organism: Rattus norvegicus; experiment: animal or person
DLD-1 = experiment: Inhibitory activity against synthesis of inducible nitric oxide synthase by DLD-1 cells; format: functional, cell-based; conditions: Homo sapiens
Summary of the method: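 Intact human DLD-1 cells preincubated with a cytokine cocktail to induce NO production; inhibition of NO production measured; IC50 is the mean of at least two separate measurements.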

[2] = target: T1, Nitric oxide synthase 3 (Homo sapiens) (UniProt P29474); experiment: Inhibitory activity of 100 uM compound against human endothelial nitric oxide synthase; Range is […]%-[…]%
T1 sequence (whole entry): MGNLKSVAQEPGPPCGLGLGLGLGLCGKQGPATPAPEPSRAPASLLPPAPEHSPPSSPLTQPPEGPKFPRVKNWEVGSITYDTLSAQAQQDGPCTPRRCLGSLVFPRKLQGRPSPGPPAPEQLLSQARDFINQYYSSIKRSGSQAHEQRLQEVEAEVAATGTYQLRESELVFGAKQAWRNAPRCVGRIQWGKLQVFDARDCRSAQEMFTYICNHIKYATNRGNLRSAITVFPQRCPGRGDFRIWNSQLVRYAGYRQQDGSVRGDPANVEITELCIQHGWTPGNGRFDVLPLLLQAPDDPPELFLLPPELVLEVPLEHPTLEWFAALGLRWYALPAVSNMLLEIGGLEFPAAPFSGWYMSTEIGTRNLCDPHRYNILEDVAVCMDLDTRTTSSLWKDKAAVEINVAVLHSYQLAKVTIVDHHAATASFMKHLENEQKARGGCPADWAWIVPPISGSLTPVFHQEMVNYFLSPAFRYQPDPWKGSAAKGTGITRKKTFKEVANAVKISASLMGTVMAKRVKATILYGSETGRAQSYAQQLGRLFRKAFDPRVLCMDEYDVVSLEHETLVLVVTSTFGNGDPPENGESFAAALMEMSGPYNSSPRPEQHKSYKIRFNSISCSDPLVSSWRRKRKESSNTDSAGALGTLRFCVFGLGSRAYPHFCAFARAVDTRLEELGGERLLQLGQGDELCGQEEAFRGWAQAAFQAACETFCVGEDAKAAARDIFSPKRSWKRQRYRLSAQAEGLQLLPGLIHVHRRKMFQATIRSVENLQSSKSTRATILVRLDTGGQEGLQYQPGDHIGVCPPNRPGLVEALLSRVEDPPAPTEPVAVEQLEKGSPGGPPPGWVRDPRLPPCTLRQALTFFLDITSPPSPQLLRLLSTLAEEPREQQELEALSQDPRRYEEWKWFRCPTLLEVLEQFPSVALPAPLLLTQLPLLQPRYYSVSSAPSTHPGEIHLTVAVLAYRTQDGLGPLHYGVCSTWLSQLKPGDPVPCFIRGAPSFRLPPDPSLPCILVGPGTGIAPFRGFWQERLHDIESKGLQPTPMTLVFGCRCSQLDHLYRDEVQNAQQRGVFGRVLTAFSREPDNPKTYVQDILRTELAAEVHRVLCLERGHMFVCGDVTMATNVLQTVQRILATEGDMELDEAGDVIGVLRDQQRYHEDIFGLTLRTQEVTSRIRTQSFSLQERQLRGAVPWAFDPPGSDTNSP

Rattus norvegicus [3] = experiment: Inhibition of LPS induced nitrite production in rat following 4 hr of oral administration; format: functional; conditions: read-out: ID50 (the source's name)
[4] = target: Nitric oxide synthase, inducible (Homo sapiens, UniProt P35228); experiment: Inhibitory activity of compound against human inducible nitric oxide synthase
Nitric oxide synthase 1 [5] = target: T2, Nitric oxide synthase 1 (Homo sapiens, UniProt P29475); experiment: Inhibitory activity against human neuronal nitric oxide synthase
[6] = Pharmacokinetic parameter pKa for amidine group of compound was evaluated; format: physicochemical
Nitric oxide synthase 3 = target: T3, Nitric oxide synthase 3 (Homo sapiens, UniProt P29474); experiment: Inhibitory activity against human endothelial nitric oxide synthase
T3 sequence (P29474 whole entry): T1 sequence (whole entry)

[7] = target: T1, Nitric oxide synthase 3 (Homo sapiens); experiment: Inhibitory activity of 100 uM compound against human endothelial nitric oxide synthase
Nitric oxide synthase 1 [8] = target: T2, Nitric oxide synthase 1; experiment: Inhibitory activity of 100 uM compound against human neuronal nitric oxide synthase; Range is […]%-[…]%
[9] = target: T1, Nitric oxide synthase 3 (Homo sapiens); experiment: Inhibitory activity of 100 uM compound against human endothelial nitric oxide synthase; range is […]%-[…]%; conditions: at 100 µM
Nitric oxide synthase 1 [10] = target: T2, Nitric oxide synthase 1; experiment: Inhibitory activity of 100 uM compound against human neuronal nitric oxide synthase; range is […]%-[…]%; conditions: at 100 µM

T2 sequence (P29475 whole entry): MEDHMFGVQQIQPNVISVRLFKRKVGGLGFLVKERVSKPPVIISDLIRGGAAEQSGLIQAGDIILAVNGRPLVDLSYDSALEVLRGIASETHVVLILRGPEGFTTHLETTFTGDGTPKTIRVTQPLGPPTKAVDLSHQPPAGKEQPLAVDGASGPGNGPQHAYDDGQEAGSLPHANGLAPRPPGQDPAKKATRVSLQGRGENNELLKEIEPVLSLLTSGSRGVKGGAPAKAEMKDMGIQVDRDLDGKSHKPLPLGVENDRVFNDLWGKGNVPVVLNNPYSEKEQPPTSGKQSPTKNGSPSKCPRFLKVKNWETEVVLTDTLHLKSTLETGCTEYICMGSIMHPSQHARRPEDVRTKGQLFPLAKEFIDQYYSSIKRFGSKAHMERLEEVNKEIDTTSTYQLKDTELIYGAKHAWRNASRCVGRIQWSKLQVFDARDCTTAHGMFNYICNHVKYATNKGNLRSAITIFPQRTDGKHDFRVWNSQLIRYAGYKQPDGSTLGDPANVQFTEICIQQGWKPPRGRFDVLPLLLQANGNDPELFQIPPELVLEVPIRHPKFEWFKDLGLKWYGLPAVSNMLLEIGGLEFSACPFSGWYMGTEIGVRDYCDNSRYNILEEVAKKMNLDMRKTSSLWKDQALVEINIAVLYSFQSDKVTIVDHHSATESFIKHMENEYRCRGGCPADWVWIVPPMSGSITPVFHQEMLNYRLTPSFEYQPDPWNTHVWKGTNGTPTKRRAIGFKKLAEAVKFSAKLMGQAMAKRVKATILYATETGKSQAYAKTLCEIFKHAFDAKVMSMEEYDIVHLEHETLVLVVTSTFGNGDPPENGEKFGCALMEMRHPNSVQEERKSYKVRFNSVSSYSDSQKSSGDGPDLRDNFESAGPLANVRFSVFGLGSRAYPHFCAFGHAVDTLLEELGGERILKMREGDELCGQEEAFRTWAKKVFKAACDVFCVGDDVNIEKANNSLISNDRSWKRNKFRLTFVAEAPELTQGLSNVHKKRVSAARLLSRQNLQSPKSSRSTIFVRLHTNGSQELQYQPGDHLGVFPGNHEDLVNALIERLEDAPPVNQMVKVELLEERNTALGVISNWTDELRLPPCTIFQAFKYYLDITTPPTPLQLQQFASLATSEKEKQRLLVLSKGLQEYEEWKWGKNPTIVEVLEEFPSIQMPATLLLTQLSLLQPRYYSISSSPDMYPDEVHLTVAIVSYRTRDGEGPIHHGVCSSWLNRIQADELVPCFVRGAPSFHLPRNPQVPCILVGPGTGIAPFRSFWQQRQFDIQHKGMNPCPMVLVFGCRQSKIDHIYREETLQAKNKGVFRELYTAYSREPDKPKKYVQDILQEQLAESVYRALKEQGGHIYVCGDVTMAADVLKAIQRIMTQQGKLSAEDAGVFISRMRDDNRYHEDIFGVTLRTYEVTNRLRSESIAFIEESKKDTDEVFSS
Chain of Nitric oxide synthase, inducible (P35228 whole entry): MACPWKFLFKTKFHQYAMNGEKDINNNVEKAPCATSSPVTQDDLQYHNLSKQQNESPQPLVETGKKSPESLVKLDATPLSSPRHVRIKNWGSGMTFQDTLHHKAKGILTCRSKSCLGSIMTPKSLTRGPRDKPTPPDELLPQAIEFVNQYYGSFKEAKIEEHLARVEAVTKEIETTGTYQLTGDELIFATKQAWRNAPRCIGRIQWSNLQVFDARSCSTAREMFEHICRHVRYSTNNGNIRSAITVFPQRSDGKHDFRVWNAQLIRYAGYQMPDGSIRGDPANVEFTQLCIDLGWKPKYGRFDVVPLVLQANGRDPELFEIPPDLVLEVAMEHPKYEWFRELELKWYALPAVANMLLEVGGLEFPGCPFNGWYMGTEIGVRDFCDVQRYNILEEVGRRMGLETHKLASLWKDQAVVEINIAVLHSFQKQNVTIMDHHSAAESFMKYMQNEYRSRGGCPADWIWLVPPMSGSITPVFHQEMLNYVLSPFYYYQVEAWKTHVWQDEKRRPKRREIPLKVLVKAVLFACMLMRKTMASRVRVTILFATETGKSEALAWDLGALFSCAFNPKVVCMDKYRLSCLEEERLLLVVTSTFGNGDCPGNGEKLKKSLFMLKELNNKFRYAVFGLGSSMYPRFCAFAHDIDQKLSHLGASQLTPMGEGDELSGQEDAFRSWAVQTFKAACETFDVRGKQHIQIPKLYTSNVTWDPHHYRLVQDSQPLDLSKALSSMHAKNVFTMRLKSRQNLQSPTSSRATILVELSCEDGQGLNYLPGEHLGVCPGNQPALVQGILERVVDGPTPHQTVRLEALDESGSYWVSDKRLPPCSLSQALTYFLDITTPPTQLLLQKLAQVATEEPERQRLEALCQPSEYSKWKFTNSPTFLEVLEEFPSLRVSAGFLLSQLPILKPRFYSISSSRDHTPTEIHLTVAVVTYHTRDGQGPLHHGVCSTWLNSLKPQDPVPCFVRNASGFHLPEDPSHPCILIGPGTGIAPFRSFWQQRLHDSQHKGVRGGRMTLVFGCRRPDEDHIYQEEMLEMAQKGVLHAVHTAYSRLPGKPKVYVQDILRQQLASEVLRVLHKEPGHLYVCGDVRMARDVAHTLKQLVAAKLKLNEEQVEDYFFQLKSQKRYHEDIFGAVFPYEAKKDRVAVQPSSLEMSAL

SMILES	IC50 (DLD-1) [µM]	IC50 [4] [µM]	IC50 (Nitric oxide synthase 1 [5]) [µM]	ED50 (Rattus norvegicus [3]) [µmol/kg]	also measured
N#Cc1ccc(C(=O)N2CCC3(CC2)N=C(N)c2c(F)ccc(F)c2N3)cn1	0.9			3	ED50 (Rattus norvegicus [1]): ~10 µmol/kg; inhibition [2]: 50%
N#Cc1ccc(C(=O)N2CCC3(CC2)N=C(N)c2c(F)cccc2N3)cc1	4.5	0.027	12	14	pKa [6]: 9.1; inhibition [2]: 50%
CCOC(=O)N1CCC2(CC1)N=C(N)c1c(F)cccc1N2	9.6	0.035	40		IC50 (Nitric oxide synthase 3): 100 µM
CCOC(=O)N1CCC2(CC1)N=C(N)c1sccc1N2	> 500	0.3	50		IC50 (Nitric oxide synthase 3): 100 µM
COC(=O)[C@@H](N)CCCNC(=N)N[N+](=O)[O-] [L-NAME]	> 300		0.15	> 300	
NC1=NC2(CCNCC2)Nc2ccccc21		~50			
NC1=NC2(CCN(C(=O)c3ccsc3)CC2)Nc2cccc(F)c21	12	0.067	70		inhibition [7]: < 25%
CSCCOC(=O)N1CCC2(CC1)N=C(N)c1c(F)cccc1N2	11	0.039			inhibition (Nitric oxide synthase 1 [8]): 50%; inhibition [2]: 50%
CNC(=N)NCCC[C@H](N)C(=O)O [TILARGININE]	21			700	
N#Cc1ccc(C(=O)N2CCC3(CC2)N=C(N)c2c(F)ccc(F)c2N3)cc1	1.6	0.048	3.3	3	pKa [6]: 8.4; inhibition [2]: 50%
NC1=NCNc2ccccc21		40			
CC(=N)NCCCC[C@H](N)C(=O)O [L-NIL]	2.8	0.1	1.5	9	IC50 (Nitric oxide synthase 3): 2.6 µM
CCC1(C)N=C(N)c2ccccc2N1 (configuration not stated)		32			
NC1=NC(C2CCC2)Nc2cccc(F)c21 (configuration not stated)	1.2	0.02	1	> 30	IC50 (Nitric oxide synthase 3): 4.6 µM
NC1=NC(c2ccco2)Nc2c(F)ccc(F)c21 (configuration not stated)	0.2	0.002	0.06	16	IC50 (Nitric oxide synthase 3): 0.18 µM
CCOC(=O)N1CCC2(CC1)N=C(N)c1c(Cl)cccc1N2	9.2	0.047			inhibition [9]: 50%; inhibition (Nitric oxide synthase 1 [10]): 50%
N=C(N)NN [PIMAGEDINE]	> 1000	3.9	5.9		IC50 (Nitric oxide synthase 3): 100 µM
NC1=NC(c2ccc(F)cc2)Nc2cccc(F)c21 (configuration not stated)	4	0.05	3.5	> 30	inhibition [7]: < 25%
CC1(C)N=C(N)c2ccccc2N1		52			

The next lines start with results.

IC50 (DLD-1) [µM]	IC50 [4] [µM]	IC50 (Nitric oxide synthase 1 [5]) [µM]	SMILES	ED50 (Rattus norvegicus [3]) [µmol/kg]	also measured
	0.4		NC1=NC(c2cccs2)Nc2ccccc21 (configuration not stated)		
	2.5		NC1=NC(c2ccccc2)Nc2ccccc21 (configuration not stated)		
	0.9		CCC1N=C(N)c2ccccc2N1 (configuration not stated)		
	4.5		NC1=NC(C2CCCC2)Nc2ccccc21 (configuration not stated)		
	9.8		CC1N=C(N)c2ccccc2N1 (configuration not stated)		
	1.1		NC1=NC(C2CCC2)Nc2ccccc21 (configuration not stated)		
	0.2		NC1=NC(c2ccco2)Nc2ccccc21 (configuration not stated)		
	1.1		NC1=NC(C2CC2)Nc2ccccc21 (configuration not stated)		
